Results: ChEMBL document CHEMBL4359870, “Identification of a new family of pyrazolo[3,4-d]pyrimidine derivatives as multitarget Fyn-Blk-Lyn inhibitors active on B- and T-lymphoma cell lines” (Eur J Med Chem, 2019)
≈ marks a conversion by molar mass, not a printed value.

tested on: Farage; assay: Antiproliferative activity against human Farage cells assessed as reduction in cell viability after 72 hrs by MTT assay; details: not given

Row | SMILES | IC50
1 | CCc1ccc(-c2nn(CC(Cl)c3ccccc3)c3ncnc(N)c23)cc1 (racemic) | 22.7 µM
2 | CC(Cn1nc(-c2ccc(F)cc2)c2c(N)ncnc21)c1ccccc1 (racemic) | 22.8 µM
3 | Cc1ccc(-c2nn(CCc3ccccc3)c3ncnc(N)c23)cc1 | 16 µM
4 | Nc1ncnc2c1c(-c1ccccc1Cl)nn2CC(Cl)c1ccccc1 (racemic) | 51.5 µM
5 | CCCc1ccc(-c2nn(CC(Cl)c3ccccc3)c3ncnc(N)c23)cc1 (racemic) | 29.4 µM
6 | Nc1ncnc2c1c(-c1ccc(CO)cc1)nn2CC(O)c1ccccc1 (racemic) | 27 µM
7 | Nc1ncnc2c1c(-c1ccc(Cl)cc1)nn2CC(Cl)c1ccccc1 (stereo not drawn) | 14.9 µM

tested on: HuT78; assay: Antiproliferative activity against human HUT78 cells assessed as reduction in cell viability after 72 hrs by MTT assay; details: HuT78, 72 h

Row | SMILES | IC50
8 | CCc1ccc(-c2nn(CC(Cl)c3ccccc3)c3ncnc(N)c23)cc1 (racemic) | 58 µM
9 | CC(Cn1nc(-c2ccc(F)cc2)c2c(N)ncnc21)c1ccccc1 (racemic) | > 100 µM
10 | Cc1ccc(-c2nn(CCc3ccccc3)c3ncnc(N)c23)cc1 | > 100 µM
11 | Nc1ncnc2c1c(-c1ccccc1Cl)nn2CC(Cl)c1ccccc1 (racemic) | > 100 µM
12 | CCCc1ccc(-c2nn(CC(Cl)c3ccccc3)c3ncnc(N)c23)cc1 (racemic) | 9.9 µM
13 | Nc1ncnc2c1c(-c1ccc(CO)cc1)nn2CC(O)c1ccccc1 (racemic) | > 100 µM
14 | Nc1ncnc2c1c(-c1ccc(Cl)cc1)nn2CC(Cl)c1ccccc1 (stereo not drawn) | > 100 µM

molecular target: Tyrosine-protein kinase Lyn (Homo sapiens, UniProt P07948); assay: Inhibition of LYN (unknown origin) using KVEKIGEGTYGVVYK as substrate in presence of [gamma33P]ATP as substrate in presence of [gamma33P]ATP by scintillation counting method; details: not given
How it was run: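 Lyn radiometric assay with 200 µM Src-peptide, 40 µM ATP plus γ-33P ATP, 0.0013% NP-40, 10-50 ng enzyme, 10% DMSO, 30 °C for 10 min. ID50 taken from velocity fits. Ki derived assuming ATP-competitive binding, with ATP Km 39.9 µM.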

Chain of Tyrosine-protein kinase Lyn (P07948 whole entry): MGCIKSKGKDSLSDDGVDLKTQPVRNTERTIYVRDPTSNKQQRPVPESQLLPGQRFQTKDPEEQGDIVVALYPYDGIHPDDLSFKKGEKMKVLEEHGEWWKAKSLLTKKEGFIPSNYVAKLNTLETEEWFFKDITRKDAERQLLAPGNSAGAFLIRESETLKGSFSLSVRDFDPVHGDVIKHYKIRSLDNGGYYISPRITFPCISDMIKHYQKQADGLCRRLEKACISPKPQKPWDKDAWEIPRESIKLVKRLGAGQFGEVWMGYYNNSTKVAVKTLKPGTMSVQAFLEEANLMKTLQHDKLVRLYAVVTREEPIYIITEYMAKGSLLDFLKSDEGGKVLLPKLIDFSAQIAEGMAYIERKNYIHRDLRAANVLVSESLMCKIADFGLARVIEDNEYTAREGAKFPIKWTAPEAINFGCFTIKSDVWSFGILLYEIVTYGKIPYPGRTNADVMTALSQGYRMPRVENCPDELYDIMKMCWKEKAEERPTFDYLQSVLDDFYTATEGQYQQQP

Row | Ki | SMILES
15 | 0.19 µM | Nc1ncnc2c1c(-c1ccc(Cl)cc1)nn2CC(Cl)c1ccccc1 (stereo not drawn)

tested on: SU-DHL-8; assay: Antiproliferative activity against human SUDHL8 cells assessed as reduction in cell viability after 72 hrs by MTT assay; details: SU-DHL-8, 72 h

Row | SMILES | IC50
16 | CCc1ccc(-c2nn(CC(Cl)c3ccccc3)c3ncnc(N)c23)cc1 (racemic) | 17.5 µM
17 | CC(Cn1nc(-c2ccc(F)cc2)c2c(N)ncnc21)c1ccccc1 (racemic) | 12.1 µM
18 | Cc1ccc(-c2nn(CCc3ccccc3)c3ncnc(N)c23)cc1 | 37 µM
19 | Nc1ncnc2c1c(-c1ccc(Cl)cc1)nn2CC(Cl)c1ccccc1 (stereo not drawn) | 8.87 µM

Continued by falling IC50, values first:

Row | IC50 | SMILES
20 | 27.2 µM | Nc1ncnc2c1c(-c1ccc(CO)cc1)nn2CC(O)c1ccccc1 (racemic)
21 | 18.4 µM | Nc1ncnc2c1c(-c1ccccc1Cl)nn2CC(Cl)c1ccccc1 (racemic)
22 | 6.72 µM | CCCc1ccc(-c2nn(CC(Cl)c3ccccc3)c3ncnc(N)c23)cc1 (racemic)

tested on: HH; assay: Antiproliferative activity against human HH cells assessed as reduction in cell viability after 72 hrs by MTT assay; details: not given

Row | SMILES | IC50
23 | CCc1ccc(-c2nn(CC(Cl)c3ccccc3)c3ncnc(N)c23)cc1 (racemic) | 21.1 µM
24 | CC(Cn1nc(-c2ccc(F)cc2)c2c(N)ncnc21)c1ccccc1 (racemic) | 11.8 µM
25 | Cc1ccc(-c2nn(CCc3ccccc3)c3ncnc(N)c23)cc1 | 17.3 µM
26 | Nc1ncnc2c1c(-c1ccccc1Cl)nn2CC(Cl)c1ccccc1 (racemic) | > 100 µM
27 | CCCc1ccc(-c2nn(CC(Cl)c3ccccc3)c3ncnc(N)c23)cc1 (racemic) | 48.5 µM
28 | Nc1ncnc2c1c(-c1ccc(CO)cc1)nn2CC(O)c1ccccc1 (racemic) | 17.3 µM
29 | Nc1ncnc2c1c(-c1ccc(Cl)cc1)nn2CC(Cl)c1ccccc1 (stereo not drawn) | 13.9 µM

tested on: not listed separately; assay: Apparent permeability of compound at 500 uM after 5 hrs by UV/LC-MS analysis based GI-PAMPA assay; type: ADME; details: not given
How it was run: (§1)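 GI-PAMPA run with donor compound at 500 µM final, diluted from 1 mM DMSO into pH 7.4 25.0 mM phosphate buffer. Filter coated with 1% (w/v) phosphatidylcholine in dodecane. Acceptor was 50% v/v DMSO/phosphate buffer. Incubated 5 h at r.t. with gentle shaking. Donor and acceptor wells quantified by UV/LC-MS peak area. Papp and membrane retention calculated by equation, in triplicate.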

Row | Papp at 5 h, 500 µM | SMILES
30 | 9.95 ×10⁻⁶ cm/s | Nc1ncnc2c1c(-c1ccc(Cl)cc1)nn2CC(Cl)c1ccccc1 (stereo not drawn)

tested on: H9; assay: Antiproliferative activity against human H9 cells assessed as reduction in cell viability after 72 hrs by MTT assay; details: H9, 72 h

Row | SMILES | IC50
31 | CCc1ccc(-c2nn(CC(Cl)c3ccccc3)c3ncnc(N)c23)cc1 (racemic) | 24.2 µM
32 | CC(Cn1nc(-c2ccc(F)cc2)c2c(N)ncnc21)c1ccccc1 (racemic) | 18.8 µM
33 | Cc1ccc(-c2nn(CCc3ccccc3)c3ncnc(N)c23)cc1 | > 100 µM
34 | Nc1ncnc2c1c(-c1ccccc1Cl)nn2CC(Cl)c1ccccc1 (racemic) | 38.9 µM
35 | CCCc1ccc(-c2nn(CC(Cl)c3ccccc3)c3ncnc(N)c23)cc1 (racemic) | 4.74 µM
36 | Nc1ncnc2c1c(-c1ccc(CO)cc1)nn2CC(O)c1ccccc1 (racemic) | 22.3 µM
37 | Nc1ncnc2c1c(-c1ccc(Cl)cc1)nn2CC(Cl)c1ccccc1 (stereo not drawn) | 13.6 µM

tested on: not listed separately; assay: Metabolic stability in human liver microsomes assessed as compound remaining at 50 uM after 1 hr by UV/LC-MS analysis relative to control; type: ADME, Microsome; details: read-out: Stability
How it was run: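 Human liver microsomes at 0.2 mg/mL with NADPH regenerating system, compound at 50 µM in pH 7.4 25 mM phosphate buffer, 37 °C for 1 h. Quenched with acetonitrile, then supernatant dried and taken up in methanol. Unmetabolized percentage measured by UV/LC-MS. Mean of at least three experiments.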

Row | remaining at 1 h, 50 µM | SMILES
38 | 85.2% | Nc1ncnc2c1c(-c1ccc(Cl)cc1)nn2CC(Cl)c1ccccc1 (stereo not drawn)

tested on: not listed separately; assay: Membrane retention of compound at 500 uM after 5 hrs by UV/LC-MS analysis based GI-PAMPA assay relative to control; type: ADME; details: not given; how it was run: as §1

Row | R% | SMILES
39 | 70.4% | Nc1ncnc2c1c(-c1ccc(Cl)cc1)nn2CC(Cl)c1ccccc1 (stereo not drawn)

tested on: not listed separately; assay: Aqueous solubility of compound at 1 mg after 24 hrs by LC-MS/MS analysis; type: physicochemical; details: water
How it was run: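 Solid compound (1 mg) shaken in 1 mL water at 20 °C for 24 h, then filtered through 0.45 µm nylon. Dissolved concentration measured by LC-MS-MS against a methanol calibration curve, in triplicate. Mean of at least three experiments.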

Row | solubility at 24 h | SMILES
40 | 0.01 µg/mL (≈ 0.026 µM) | Nc1ncnc2c1c(-c1ccc(Cl)cc1)nn2CC(Cl)c1ccccc1 (stereo not drawn)

tested on: DOHH-2; assay: Antiproliferative activity against human DOHH2 cells assessed as reduction in cell viability after 72 hrs by MTT assay; details: DOHH-2, 72 h

Row | SMILES | IC50
41 | CCc1ccc(-c2nn(CC(Cl)c3ccccc3)c3ncnc(N)c23)cc1 (racemic) | 21.2 µM
42 | CC(Cn1nc(-c2ccc(F)cc2)c2c(N)ncnc21)c1ccccc1 (racemic) | 21.3 µM
43 | Cc1ccc(-c2nn(CCc3ccccc3)c3ncnc(N)c23)cc1 | 9.74 µM
44 | Nc1ncnc2c1c(-c1ccccc1Cl)nn2CC(Cl)c1ccccc1 (racemic) | 26.6 µM
45 | CCCc1ccc(-c2nn(CC(Cl)c3ccccc3)c3ncnc(N)c23)cc1 (racemic) | 4.38 µM
46 | Nc1ncnc2c1c(-c1ccc(CO)cc1)nn2CC(O)c1ccccc1 (racemic) | 12.1 µM
47 | Nc1ncnc2c1c(-c1ccc(Cl)cc1)nn2CC(Cl)c1ccccc1 (stereo not drawn) | 11.4 µM

molecular target: Tyrosine-protein kinase Blk (Homo sapiens, UniProt P51451); assay: Inhibition of BLK (unknown origin) using KVEKIGEGTYGVVYK as substrate in presence of [gamma33P]ATP as substrate in presence of [gamma33P]ATP by scintillation counting method; details: not given
Sequence (P51451 whole entry): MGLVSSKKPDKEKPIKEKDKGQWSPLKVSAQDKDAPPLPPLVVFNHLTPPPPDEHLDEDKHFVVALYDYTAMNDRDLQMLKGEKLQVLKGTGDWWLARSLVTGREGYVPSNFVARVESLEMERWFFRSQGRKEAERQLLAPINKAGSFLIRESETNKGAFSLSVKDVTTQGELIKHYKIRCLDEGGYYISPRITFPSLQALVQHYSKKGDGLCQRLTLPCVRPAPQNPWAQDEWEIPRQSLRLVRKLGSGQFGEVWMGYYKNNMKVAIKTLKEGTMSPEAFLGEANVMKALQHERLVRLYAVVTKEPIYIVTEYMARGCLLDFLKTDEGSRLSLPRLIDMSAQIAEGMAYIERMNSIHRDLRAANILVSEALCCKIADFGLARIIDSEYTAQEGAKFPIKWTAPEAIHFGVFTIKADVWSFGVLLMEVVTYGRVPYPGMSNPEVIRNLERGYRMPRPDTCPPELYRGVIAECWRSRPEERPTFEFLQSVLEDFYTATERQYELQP

Row | Ki | SMILES
48 | 0.19 µM | Nc1ncnc2c1c(-c1ccc(Cl)cc1)nn2CC(Cl)c1ccccc1 (stereo not drawn)

molecular target: Tyrosine-protein kinase Fyn (Homo sapiens, UniProt P06241); assay: Inhibition of recombinant full length N-terminal His6 tagged human FYN expressed in baculovirus infected sf21 cells using KVEKIGEGTYGVVYK as substrate in presence of [gamma33P]ATP by scintillation counting method; details: not given
How it was run: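 Fyn radiometric assay with 250 µM Src-peptide, 100 µM ATP plus γ-33P ATP, 0.00087% NP-40, 10-50 ng enzyme, 10% DMSO, 30 °C for 10 min. ID50 taken from velocity fits. Ki derived assuming ATP-competitive binding, with ATP Km 102 µM.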

Chain of Tyrosine-protein kinase Fyn (P06241 whole entry): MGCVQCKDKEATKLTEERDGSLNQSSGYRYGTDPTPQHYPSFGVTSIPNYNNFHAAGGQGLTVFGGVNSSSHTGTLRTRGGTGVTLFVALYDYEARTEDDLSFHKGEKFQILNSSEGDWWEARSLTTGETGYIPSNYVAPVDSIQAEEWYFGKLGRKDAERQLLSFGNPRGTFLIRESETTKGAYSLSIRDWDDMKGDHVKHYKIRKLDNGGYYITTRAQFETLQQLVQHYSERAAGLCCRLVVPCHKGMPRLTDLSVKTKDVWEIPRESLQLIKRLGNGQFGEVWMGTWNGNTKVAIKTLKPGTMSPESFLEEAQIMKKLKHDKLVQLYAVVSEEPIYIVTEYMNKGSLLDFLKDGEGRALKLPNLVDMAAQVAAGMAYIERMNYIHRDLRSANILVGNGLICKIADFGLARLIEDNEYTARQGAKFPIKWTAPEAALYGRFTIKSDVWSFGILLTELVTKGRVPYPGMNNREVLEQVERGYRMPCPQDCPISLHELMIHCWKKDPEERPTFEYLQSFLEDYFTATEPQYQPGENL

Row | Ki | SMILES
49 | 0.16 µM | Nc1ncnc2c1c(-c1ccc(Cl)cc1)nn2CC(Cl)c1ccccc1 (stereo not drawn)

tested on: FEPD; assay: Antiproliferative activity against human FEPD cells assessed as reduction in cell viability after 72 hrs by MTT assay; details: not given

Row | SMILES | IC50
50 | CCc1ccc(-c2nn(CC(Cl)c3ccccc3)c3ncnc(N)c23)cc1 (racemic) | 21.5 µM
51 | CC(Cn1nc(-c2ccc(F)cc2)c2c(N)ncnc21)c1ccccc1 (racemic) | > 100 µM
52 | Cc1ccc(-c2nn(CCc3ccccc3)c3ncnc(N)c23)cc1 | 21.5 µM
53 | Nc1ncnc2c1c(-c1ccccc1Cl)nn2CC(Cl)c1ccccc1 (racemic) | 38.9 µM
54 | CCCc1ccc(-c2nn(CC(Cl)c3ccccc3)c3ncnc(N)c23)cc1 (racemic) | 29.2 µM
55 | Nc1ncnc2c1c(-c1ccc(CO)cc1)nn2CC(O)c1ccccc1 (racemic) | 26.5 µM
56 | Nc1ncnc2c1c(-c1ccc(Cl)cc1)nn2CC(Cl)c1ccccc1 (stereo not drawn) | 15.8 µM

tested on: SU-DHL-6; assay: Antiproliferative activity against human SUDHL6 cells assessed as reduction in cell viability after 72 hrs by MTT assay; details: SU-DHL-6, 72 h

Row | SMILES | IC50
57 | CCc1ccc(-c2nn(CC(Cl)c3ccccc3)c3ncnc(N)c23)cc1 (racemic) | 29.7 µM
58 | CC(Cn1nc(-c2ccc(F)cc2)c2c(N)ncnc21)c1ccccc1 (racemic) | 22.9 µM
59 | Cc1ccc(-c2nn(CCc3ccccc3)c3ncnc(N)c23)cc1 | > 100 µM
60 | Nc1ncnc2c1c(-c1ccc(Cl)cc1)nn2CC(Cl)c1ccccc1 (stereo not drawn) | 21.5 µM

Results, then the compound that gave them:

Row | IC50 | SMILES
61 | 34.2 µM | Nc1ncnc2c1c(-c1ccc(CO)cc1)nn2CC(O)c1ccccc1 (racemic)
62 | > 100 µM | Nc1ncnc2c1c(-c1ccccc1Cl)nn2CC(Cl)c1ccccc1 (racemic)
63 | 31.1 µM | CCCc1ccc(-c2nn(CC(Cl)c3ccccc3)c3ncnc(N)c23)cc1 (racemic)
